Assays:
Format in all cases: functional
NCI-H322M [1] = experiment: Growth inhibition of human NCI-H322M cells incubated for 48 hrs by sulforhodamine B assay
Method in brief: (§1)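 NCI60 panel at the NCI Developmental Therapeutics Program. Only compounds active in the 10 µM screen went to dose-response testing. GI50, the concentration giving 50% of maximal inhibition of proliferation, and TGI, the concentration giving total growth inhibition, were derived from the dose-response curves.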

OVCAR-5 [2] = experiment: Growth inhibition of human OVCAR-5 cells incubated for 48 hrs by sulforhodamine B assay
Method in brief: (§2)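 NCI DTP 60-line human tumour panel. Dose-response curves were run only for ligands active in the initial 10 µM screen. GI50 (concentration giving 50% of maximal inhibition of proliferation) and TGI (concentration giving total growth inhibition) were derived from these curves.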

T47D = experiment: Growth inhibition of human T47D cells assessed as cell growth at 0.01 uM incubated for 48 hrs by sulforhodamine B assay relative to control; settings: read-out: Activity
OVCAR-5 [3] = experiment: Growth inhibition of human OVCAR-5 cells assessed as cell growth at 100 uM incubated for 48 hrs by sulforhodamine B assay relative to control; settings: read-out: Activity
M14 = experiment: Growth inhibition of human M14 cells assessed as cell growth at 1 uM incubated for 48 hrs by sulforhodamine B assay relative to control; settings: read-out: Activity
CCRF-CEM = experiment: Growth inhibition of human CCRF-CEM cells assessed as cell growth at 0.1 uM incubated for 48 hrs by sulforhodamine B assay relative to control; settings: read-out: Activity
Method in brief: (§3)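 NCI Developmental Therapeutics Program NCI60 panel. Compounds that were active in the 10 µM one-dose screen went on to dose–response testing. Growth at each concentration is expressed relative to untreated control (100%). GI50 (concentration giving 50% of maximal inhibition of proliferation) and TGI (concentration giving total growth inhibition) were derived from the curves.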

OVCAR-5 [4] = experiment: Growth inhibition of human OVCAR-5 cells assessed as cell growth at 1 uM incubated for 48 hrs by sulforhodamine B assay relative to control; settings: read-out: Activity
MCF7 = experiment: Growth inhibition of human MCF7 cells assessed as cell growth at 0.01 uM incubated for 48 hrs by sulforhodamine B assay relative to control; settings: read-out: Activity
LOX IMVI = experiment: Growth inhibition of human LOX IMVI cells incubated for 48 hrs by sulforhodamine B assay; method in brief: as §1
SNB-75 = experiment: Growth inhibition of human SNB-75 cells assessed as cell growth at 0.01 uM incubated for 48 hrs by sulforhodamine B assay relative to control; settings: read-out: Activity
HCT-116 [5] = experiment: Growth inhibition of human HCT-116 cells assessed as cell growth at 100 uM incubated for 48 hrs by sulforhodamine B assay relative to control; settings: read-out: Activity
PC-3 [6] = experiment: Growth inhibition of human PC-3 cells incubated for 48 hrs by sulforhodamine B assay; method in brief: as §2
HCT-116 [7] = experiment: Growth inhibition of human HCT-116 cells assessed as cell growth at 0.1 uM incubated for 48 hrs by sulforhodamine B assay relative to control; settings: read-out: Activity
MOLT-4 = experiment: Growth inhibition of human MOLT-4 cells assessed as cell growth at 0.01 uM incubated for 48 hrs by sulforhodamine B assay relative to control; settings: read-out: Activity
HOP-62 = experiment: Growth inhibition of human HOP-62 cells assessed as cell growth at 100 uM incubated for 48 hrs by sulforhodamine B assay relative to control; settings: read-out: Activity
UO-31 = experiment: Growth inhibition of human UO-31 cells assessed as cell growth at 0.1 uM incubated for 48 hrs by sulforhodamine B assay relative to control; settings: read-out: Activity
SK-MEL-5 = experiment: Growth inhibition of human SK-MEL-5 cells assessed as cell growth at 0.1 uM incubated for 48 hrs by sulforhodamine B assay relative to control; settings: read-out: Activity
NCI-H23 = experiment: Growth inhibition of human NCI-H23 cells incubated for 48 hrs by sulforhodamine B assay; method in brief: as §1
NCI-H322M [8] = experiment: Growth inhibition of human NCI-H322M cells assessed as cell growth at 100 uM incubated for 48 hrs by sulforhodamine B assay relative to control; settings: read-out: Activity
A549 = experiment: Growth inhibition of human A549/ATCC cells assessed as cell growth at 0.1 uM incubated for 48 hrs by sulforhodamine B assay relative to control; settings: read-out: Activity; method in brief: as §3
SF-268 [9] = experiment: Growth inhibition of human SF-268 cells assessed as cell growth at 1 uM incubated for 48 hrs by sulforhodamine B assay relative to control; settings: read-out: Activity
BT-549 [10] = experiment: Growth inhibition of human BT-549 cells incubated for 48 hrs by sulforhodamine B assay; method in brief: as §3
SK-OV-3 = experiment: Growth inhibition of human SK-OV-3 cells assessed as cell growth at 100 uM incubated for 48 hrs by sulforhodamine B assay relative to control; settings: read-out: Activity
PC-3 [11] = experiment: Growth inhibition of human PC-3 cells assessed as cell growth at 0.01 uM incubated for 48 hrs by sulforhodamine B assay relative to control; settings: read-out: Activity
786-0 = experiment: Growth inhibition of human 786-0 cells assessed as cell growth at 0.01 uM incubated for 48 hrs by sulforhodamine B assay relative to control; settings: read-out: Activity; method in brief: as §3
Malme-3M [12] = experiment: Growth inhibition of human Malme-3M cells assessed as cell growth at 1 uM incubated for 48 hrs by sulforhodamine B assay relative to control; settings: read-out: Activity
COLO 205 [13] = experiment: Growth inhibition of human COLO 205 cells assessed as cell growth at 0.1 uM incubated for 48 hrs by sulforhodamine B assay relative to control; settings: read-out: Activity; method in brief: as §3
Malme-3M [14] = experiment: Growth inhibition of human Malme-3M cells assessed as cell growth at 0.01 uM incubated for 48 hrs by sulforhodamine B assay relative to control; settings: read-out: Activity
NCI-H322M [15] = experiment: Growth inhibition of human NCI-H322M cells assessed as cell growth at 0.1 uM incubated for 48 hrs by sulforhodamine B assay relative to control; settings: read-out: Activity
BT-549 [16] = experiment: Growth inhibition of human BT-549 cells assessed as cell growth at 1 uM incubated for 48 hrs by sulforhodamine B assay relative to control; settings: read-out: Activity
CAKI-1 = experiment: Growth inhibition of human CAKI-1 cells assessed as cell growth at 1 uM incubated for 48 hrs by sulforhodamine B assay relative to control; settings: read-out: Activity; method in brief: as §3
SR = experiment: Growth inhibition of human SR cells incubated for 48 hrs by sulforhodamine B assay; method in brief: as §2
COLO 205 [17] = experiment: Growth inhibition of human COLO 205 cells incubated for 48 hrs by sulforhodamine B assay; method in brief: as §3
SF-268 [18] = experiment: Growth inhibition of human SF-268 cells assessed as cell growth at 100 uM incubated for 48 hrs by sulforhodamine B assay relative to control; settings: read-out: Activity
A498 = experiment: Growth inhibition of human A498 cells assessed as cell growth at 0.1 uM incubated for 48 hrs by sulforhodamine B assay relative to control; settings: read-out: Activity; method in brief: as §3
[19] = read-out: LC50 (the source's name)

SMILES: Nc1c(C(=O)Nc2ccccc2)sc2nc3c(cc12)CN(Cc1ccccc1)CC3
- GI50 (NCI-H322M [1]): > 100 µM
- TGI (NCI-H322M [1]): > 100 µM
- CC50 (NCI-H322M [1]; [19]): > 100 µM
- GI50 (OVCAR-5 [2]): > 100 µM
- TGI (OVCAR-5 [2]): > 100 µM
- CC50 (OVCAR-5 [2]; [19]): > 100 µM
- growth at 0.01 µM (T47D): 99%
- growth at 100 µM (OVCAR-5 [3]): 66%
- growth at 1 µM (M14): 91%
- growth at 0.1 µM (CCRF-CEM): 96%
- growth at 1 µM (OVCAR-5 [4]): 93%
- growth at 0.01 µM (MCF7): 93%
- GI50 (LOX IMVI): 10.5 µM
- LC50 (LOX IMVI): > 100 µM
- TGI (LOX IMVI): > 100 µM
- growth at 0.01 µM (SNB-75): 91%
- growth at 100 µM (HCT-116 [5]): 17%
- GI50 (PC-3 [6]): 27.1 µM
- TGI (PC-3 [6]): > 100 µM
- CC50 (PC-3 [6]; [19]): > 100 µM
- growth at 0.1 µM (HCT-116 [7]): 92%
- growth at 0.01 µM (MOLT-4): 97%
- growth at 100 µM (HOP-62): -24%
- growth at 0.1 µM (UO-31): 83%
- growth at 0.1 µM (SK-MEL-5): 100%
- GI50 (NCI-H23): 21.7 µM
- LC50 (50% lethal concentration) (NCI-H23): > 100 µM
- TGI (NCI-H23): > 100 µM
- growth at 100 µM (NCI-H322M [8]): 59%
- growth at 0.1 µM (A549): 99%
- growth at 1 µM (SF-268 [9]): 85%
- GI50 (BT-549 [10]): 16.8 µM
- TGI (BT-549 [10]): 92.3 µM
- CC50 (BT-549 [10]; [19]): > 100 µM
- growth at 100 µM (SK-OV-3): 5%
- growth at 0.01 µM (PC-3 [11]): 95%
- growth at 0.01 µM (786-0): 96%
- growth at 1 µM (Malme-3M [12]): 87%
- growth at 0.1 µM (COLO 205 [13]): 94%
- growth at 0.01 µM (Malme-3M [14]): 87%
- growth at 0.1 µM (NCI-H322M [15]): 93%
- growth at 1 µM (BT-549 [16]): 90%
- growth at 1 µM (CAKI-1): 87%
- GI50 (SR): 13.1 µM
- LC50 (SR): > 100 µM
- TGI (SR): > 100 µM
- GI50 (COLO 205 [17]): 24 µM
- LC50 (concentration killing 50% of cells) (COLO 205 [17]): > 100 µM
- TGI (COLO 205 [17]): > 100 µM
- growth at 100 µM (SF-268 [18]): 9%
- growth at 0.1 µM (A498): 82%
